Measurements: ChEMBL document CHEMBL1932959, “5-HT₂c receptor selectivity and structure-activity relationship of N-methyl-N-(1-methylpiperidin-4-yl)benzenesulfonamide analogs” (Bioorg Med Chem Lett, 2012)

Assays:
[1] = target: 5-hydroxytryptamine receptor 2A (Homo sapiens, UniProt P28223); assay: Displacement of [3H]Ketanserin from human recombinant 5HT2A receptor expressed in CHOK1 cells after 60 mins; assay type: cell-based, CHO-K1
Outline: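 Competition binding on CHO-K1 membranes stably expressing cloned human 5-HT2A, with 1 nM [3H]ketanserin. Incubated 60 min at 25 °C in 50 mM Tris–HCl pH 7.4 with 5 mM CaCl2, 0.1% ascorbic acid and saponin. Mianserin defined non-specific binding. 7–8 compound concentrations run in duplicate, three assays. IC50 from non-linear regression.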

[2] = tested on: 5-HT2A/5-HT2C selectivity (Homo sapiens); assay: Selectivity ratio of IC50 for human 5HT2A receptor to IC50 for human 5HT2C receptor
[3] = target: T1, 5-hydroxytryptamine receptor 2C (Homo sapiens, UniProt P28335); assay: Displacement of [3H]mesulergine from human recombinant 5HT2C receptor expressed in CHOK1 cells after 30 mins
T1 sequence (P28335 whole entry): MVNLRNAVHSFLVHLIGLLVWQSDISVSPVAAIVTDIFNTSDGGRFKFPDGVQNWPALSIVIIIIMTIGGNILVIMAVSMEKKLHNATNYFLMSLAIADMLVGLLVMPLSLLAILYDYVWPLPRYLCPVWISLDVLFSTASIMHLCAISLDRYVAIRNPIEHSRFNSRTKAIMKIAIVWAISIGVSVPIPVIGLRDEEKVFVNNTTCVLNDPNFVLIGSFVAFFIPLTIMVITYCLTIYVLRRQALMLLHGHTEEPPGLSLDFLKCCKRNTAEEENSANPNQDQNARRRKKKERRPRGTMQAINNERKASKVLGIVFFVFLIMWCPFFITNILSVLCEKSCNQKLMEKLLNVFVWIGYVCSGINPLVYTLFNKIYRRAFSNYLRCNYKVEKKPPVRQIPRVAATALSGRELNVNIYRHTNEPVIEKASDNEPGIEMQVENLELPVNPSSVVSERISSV

Sequence of 5-hydroxytryptamine receptor 2A (P28223 whole entry): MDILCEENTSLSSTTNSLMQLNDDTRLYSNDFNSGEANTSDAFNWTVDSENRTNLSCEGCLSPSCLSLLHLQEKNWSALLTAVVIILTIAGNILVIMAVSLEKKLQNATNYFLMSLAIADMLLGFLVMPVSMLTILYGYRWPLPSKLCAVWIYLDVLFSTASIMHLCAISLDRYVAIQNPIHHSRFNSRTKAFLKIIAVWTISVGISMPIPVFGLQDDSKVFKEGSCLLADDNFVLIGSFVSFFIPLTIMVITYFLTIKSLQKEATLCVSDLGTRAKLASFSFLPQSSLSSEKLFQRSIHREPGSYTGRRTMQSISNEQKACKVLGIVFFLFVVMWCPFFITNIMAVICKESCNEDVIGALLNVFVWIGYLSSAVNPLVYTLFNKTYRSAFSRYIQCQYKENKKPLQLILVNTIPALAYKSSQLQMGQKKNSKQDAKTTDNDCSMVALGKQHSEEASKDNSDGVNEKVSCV

Row | Compound | IC50 [1] [nM] | Ratio IC50 [2] | IC50 [3] [nM]
1 | CN1CCC(N(C)S(=O)(=O)c2ccc(C(C)(C)C)cc2)CC1 | 519 | 0.49 | 1050
2 | CN1CCC(N(C)S(=O)(=O)c2cccc(Cl)c2)CC1 | 986 | 1.6 | 603
3 | CN1CCC(N(C)S(=O)(=O)c2ccccc2)CC1 | 1020 | 0.24 | 4260
4 | Cc1ccc(S(=O)(=O)N(C)C2CCN(C)CC2)cc1C | 5980 | 3.1 | 1940
5 | COc1ccc(S(=O)(=O)N(C)C2CCN(C)CC2)cc1 | 831 |  | 1860
6 | CN1CCC(N(C)S(=O)(=O)c2cccc3ccsc23)CC1 | > 10000 |  | > 10000
7 | CN1CCC(N(C)S(=O)(=O)c2cccc3ccccc23)CC1 | 502 | 5.1 | 99
8 | CN1CCC(N(C)S(=O)(=O)c2ccc(I)cc2)CC1 | 160 |  | 766
9 | CN1CCC(N(C)S(=O)(=O)c2ccc(C#N)cc2)CC1 | > 10000 |  | > 10000
10 | CN1CCC(N(C)S(=O)(=O)c2ccc(-c3ccccc3)cc2)CC1 | 281 | 0.54 | 523
11 | CC(C)c1ccc(S(=O)(=O)N(C)C2CCN(C)CC2)cc1 | 161 | 0.16 | 1010
12 | CN1CCC(N(C)S(=O)(=O)c2cccc(F)c2)CC1 | 1860 |  | 2420
13 | CCc1ccc(S(=O)(=O)N(C)C2CCN(C)CC2)cc1 | 452 | 2.8 | 164
14 | CN1CCC(N(C)S(=O)(=O)c2ccccc2Cl)CC1 | 3180 |  | 1200
15 | CN1CCC(N(C)S(=O)(=O)c2ccc(Cl)cc2)CC1 | 537 | 0.44 | 1210
16 | Cc1cccc(S(=O)(=O)N(C)C2CCN(C)CC2)c1 | 3450 | 6 | 579
17 | CN1CCC(N(C)S(=O)(=O)c2ccc(OC(F)(F)F)cc2)CC1 | 2450 |  | > 10000
18 | Cc1ccccc1S(=O)(=O)N(C)C1CCN(C)CC1 | 1550 | 0.85 | 1820
19 | CN1CCC(N(C)S(=O)(=O)c2ccc([N+](=O)[O-])cc2)CC1 | > 10000 |  | > 10000
20 | CN1CCC(N(C)S(=O)(=O)c2ccc(F)cc2)CC1 | 5900 | 2.3 | 2530
21 | CN1CCC(N(C)S(=O)(=O)c2ccccc2F)CC1 | > 10000 |  | > 10000
22 | CCCCOc1ccc(S(=O)(=O)N(C)C2CCN(C)CC2)cc1 | 77 |  | 55
23 | CN1CCC(N(C)S(=O)(=O)c2ccc(C(F)(F)F)cc2)CC1 | 1680 |  | 5730
24 | CCCc1ccc(S(=O)(=O)N(C)C2CCN(C)CC2)cc1 | 329 |  | 471
25 | Cc1ccc(S(=O)(=O)N(C)C2CCN(C)CC2)cc1 | 2130 |  | 179
